Test results published in ChEMBL document CHEMBL1127371, “Acyl CoA:cholesterol acyltransferase (ACAT) inhibitors: synthesis and structure-activity relationship studies of a new series of trisubstituted imidazoles” (J Med Chem, 1994).
“And” between values parts separate entries of the source, which are not always exact repeats. Equal entries are not always repeated.

Assays:
[1] = target: T1, Sterol O-acyltransferase 1 (Rattus norvegicus, UniProt O70536); assay: In vitro inhibition of Acyl coenzyme A:cholesterol acyltransferase in rat hepatic microsomes; set-up: species or system Liver
T1 sequence (O70536 whole entry): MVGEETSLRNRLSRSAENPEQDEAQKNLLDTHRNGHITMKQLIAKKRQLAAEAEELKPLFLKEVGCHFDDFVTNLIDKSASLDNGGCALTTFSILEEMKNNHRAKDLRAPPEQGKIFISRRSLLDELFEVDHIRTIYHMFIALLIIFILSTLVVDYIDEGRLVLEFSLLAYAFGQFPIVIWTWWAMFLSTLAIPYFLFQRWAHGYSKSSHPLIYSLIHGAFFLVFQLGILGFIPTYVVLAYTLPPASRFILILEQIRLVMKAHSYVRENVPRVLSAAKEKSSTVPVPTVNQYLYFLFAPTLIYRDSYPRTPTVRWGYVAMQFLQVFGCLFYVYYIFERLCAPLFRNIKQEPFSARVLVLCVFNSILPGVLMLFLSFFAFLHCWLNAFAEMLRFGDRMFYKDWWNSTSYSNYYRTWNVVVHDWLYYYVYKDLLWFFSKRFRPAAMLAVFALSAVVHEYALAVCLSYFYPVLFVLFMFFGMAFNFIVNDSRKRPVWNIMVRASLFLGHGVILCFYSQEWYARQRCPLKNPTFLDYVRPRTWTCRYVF
Outline: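 Rat hepatic microsomes were incubated with labelled oleoyl-CoA, and formation of labelled cholesterol oleate was measured (pmol/min/mg). Assays were run in duplicate with at least four inhibitor concentrations bracketing the IC50.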

Cricetinae gen. sp. = assay: Tested anti-hypercholesterolaemic value(AHV) is the ratio of observed reduction in serum cholesterol to difference between control and baseline levels x100 at 10 mg/kg/day dose; type: functional
Mesocricetus auratus [2] = species: Mesocricetus auratus; assay: Evaluated for Syrian hamsters fed with a 0.8% cholesterol-supplemented chow diet for 7 days
Mesocricetus auratus [3] = species: Mesocricetus auratus; assay: Evaluated for Syrian hamsters fed with a 2.5% cholesterol-supplemented chow diet for 3 days
Mesocricetus auratus [4] = species: Mesocricetus auratus; assay: Evaluated for Syrian hamsters fed with 0.8% cholesterol-supplemented chow diet for 7 days
Mesocricetus auratus [5] = species: Mesocricetus auratus; assay: Evaluated for Syrian hamsters fed with 2.5% cholesterol-supplemented chow diet for 3 days

Row | Structure (SMILES) | IC50 [1] | also measured
1 | CCCCCCCN(CCCCCSc1nc(-c2ccccc2)c(-c2ccccc2)[nH]1)C(=O)NCCC | 10 nM | AHV (Cricetinae gen. sp.): 74%; Serum cholesterol (Mesocricetus auratus [2]): 199 mg %
2 | CCCCCCCCNC(=O)N(CCCCCSc1nc(-c2ccccc2)c(-c2ccccc2)[nH]1)c1ccccc1 | 10 nM | Serum cholesterol (Mesocricetus auratus [3]): 268 mg %
3 | CCCCCCCN(CCCCCSc1nc(-c2ccccc2)c(-c2ccccc2)[nH]1)C(N)=Nc1ccccc1 | 3160 nM | –
4 | CCCCCCCN(CCCCCCCCSc1nc(-c2ccccc2)c(-c2ccccc2)[nH]1)C(=O)Nc1ccc(F)cc1F | 8 nM | Serum cholesterol (Mesocricetus auratus [3]): 271 mg %
5 | CCCCCCCN(CCCCCSc1nc(-c2ccccc2)c(-c2ccccc2)[nH]1)C(=O)NC | 40 nM | –
6 | CCCCCCCN(CCCCCSc1nc(-c2ccccc2)c(-c2ccccc2)[nH]1)C(=O)Cc1ccc(F)cc1F | 25 nM | –
7 | O=C(NCCCCCSc1nc(-c2ccccc2)c(-c2ccccc2)[nH]1)Nc1ccc(F)cc1F | 400 nM | –
8 | CCCCCCCCNC(=O)N(CCCCCSc1nc(-c2ccccc2)c(-c2ccccc2)[nH]1)c1c(F)cc(F)cc1F | 20 nM | –
9 | CCCCCCCN(CCCCCSc1nc(-c2ccccc2)c(-c2ccccc2)n1-c1ccccc1)C(=O)Nc1ccc(F)cc1F | > 50000 nM | –
10 | CC(C)NC(=O)N(CCCCCSc1nc(-c2ccccc2)c(-c2ccccc2)[nH]1)c1ccccc1 | 80 nM | –
11 | CCCCCCCN(CCCCCNc1nc(-c2ccccc2)c(-c2ccccc2)[nH]1)C(=O)Nc1ccc(F)cc1F | 3500 nM | –
12 | CCCCCCCN(CCCCCSc1nc(-c2ccccc2)c(-c2ccccc2)[nH]1)C(=O)Nc1ccc([N+](=O)[O-])cc1 | 80 nM | AHV (Cricetinae gen. sp.): 38%; Serum cholesterol (Mesocricetus auratus [2]): 277 mg %
13 | CCCCCCCN(Cc1ccccc1CSc1nc(-c2ccccc2)c(-c2ccccc2)[nH]1)C(=O)Nc1ccc(F)cc1F | 3600 nM | –
14 | CCCCCCCN(CCCCCSc1nc(-c2ccccc2)c(-c2ccccc2)[nH]1)C(=O)C(C)C | 100 nM | –
15 | CCCCCCCN(CCCCCSc1nc(-c2ccccc2)c(-c2ccccc2)[nH]1)/C(S)=N\c1ccc(F)cc1F | 58 nM | –
16 | CC(C)NC(=O)N(CCCCCSc1nc(-c2ccccc2)c(-c2ccccc2)[nH]1)c1ccc(F)cc1F | 40 nM | –
17 | CCCCCCCN(CCCCC[S+]([O-])c1nc(-c2ccccc2)c(-c2ccccc2)[nH]1)C(=O)Nc1ccc(F)cc1F (stereo not drawn) | 8 nM | AHV (Cricetinae gen. sp.): 49%; Serum cholesterol (Mesocricetus auratus [2]): 278 mg %
18 | CCCCCCCN(CCCCCSc1nc(-c2ccccc2)c(-c2ccccc2)[nH]1)C(=O)Nc1c(C(C)C)cccc1C(C)C | 230 nM | –
19 | CCCCCCCN(CCCCCSc1nc(-c2ccccc2)c(-c2ccccc2)[nH]1)C(=O)OCCC | 34 nM | –
20 | CCCCCCCN(CCCCCSc1nc(-c2ccccc2)c(-c2ccccc2)[nH]1)C(=O)Cc1ccc(-c2ccccc2)cc1 | 160 nM | –
21 | CCCCCCCN(CCCCCSc1nc(-c2ccccc2)c(-c2ccccc2)n1C)C(=O)Nc1ccc(F)cc1F | 3600 nM | –
22 | CCCCCCCN(Cc1ccc(CSc2nc(-c3ccccc3)c(-c3ccccc3)[nH]2)cc1)C(=O)Nc1ccc(F)cc1F | 200 nM | –
23 | CCCCCCCN(CC(C)(C)CCSc1nc(-c2ccccc2)c(-c2ccccc2)[nH]1)C(=O)Nc1ccc(F)cc1F | 70 nM | –
24 | CCCCCCCN(CCCCCSc1nc(-c2ccccc2)c(-c2ccccc2)[nH]1)C(=O)CCC | 30 nM | AHV (Cricetinae gen. sp.): 43%; Serum cholesterol (Mesocricetus auratus [2]): 245 mg %
25 | CCCCCCCN(CCCCCSc1nc(-c2ccccc2)c(-c2ccccc2)[nH]1)C(=O)Oc1ccccc1 | 20 nM | –
26 | CCCCCCCN(CCCCCSc1nc(-c2ccccc2)c(-c2ccccc2)[nH]1)C(=O)Nc1ccc(-c2ccccc2)cc1 | 70 nM | –

Row | Structure (SMILES) | IC50 [1] | also measured
27 | CCCCCCCN(CCCCCSc1nc(-c2ccccc2)c(-c2ccccc2)[nH]1)C(=O)OC1CCCCC1 | 50 nM | –
28 | O=C(Nc1ccc(F)cc1F)N(CCCCCSc1nc(-c2ccccc2)c(-c2ccccc2)[nH]1)CCCCc1ccccc1 | 50 nM | –
29 | CCCCCCCN(Cc1cccc(CSc2nc(-c3ccccc3)c(-c3ccccc3)[nH]2)c1)C(=O)Nc1ccc(F)cc1F | 30 nM | –
30 | CCCCCCCN(CCCCCSc1nc(-c2ccccc2)c(-c2ccccc2)[nH]1)C(=O)Nc1ccc(F)cc1F [LECIMIBIDE] | – | Serum cholesterol (Mesocricetus auratus [4]): 253 mg %; Serum cholesterol (Mesocricetus auratus [5]): 205 mg %; AHV (Cricetinae gen. sp.): 59% and 61%
31 | O=C(Nc1ccc(F)cc1F)N(CCCCCSc1nc(-c2ccccc2)c(-c2ccccc2)[nH]1)CCCc1ccccc1 | 30 nM | –
32 | O=C(Nc1ccc(F)cc1F)N(CCCCCSc1nc(-c2ccccc2)c(-c2ccccc2)[nH]1)CCc1ccccc1 | 170 nM | –
33 | CCCCCCCN(CCCCCSc1nc(-c2ccccc2)c(-c2ccccc2)[nH]1)C(=O)CC1CCCCC1 | 30 nM | –
34 | CCCCCCCN(CCCCCSc1nc(-c2ccccc2)c(-c2ccccc2)[nH]1)C(N)=O | 910 nM | –
35 | CCCCCCCN(CCCCCSc1ncc[nH]1)C(=O)Nc1ccc(F)cc1F | 2900 nM | –
36 | CCCCCCCN(CCCCCSc1nc(-c2ccccc2)c(-c2ccccc2)[nH]1)C(=O)c1ccccc1 | 50 nM | –
37 | CCCCCCCN(CCSc1nc(-c2ccccc2)c(-c2ccccc2)[nH]1)C(=O)Nc1ccc(F)cc1F | 70 nM | –
38 | CCCCCCCN(CCCCCSc1nc(-c2ccccc2)c(-c2ccccc2)[nH]1)C(=O)c1ccc(F)cc1F | 60 nM | –
39 | CCCCCCCN(CCCCCS(=O)(=O)c1nc(-c2ccccc2)c(-c2ccccc2)[nH]1)C(=O)Nc1ccc(F)cc1F | 16 nM | AHV (Cricetinae gen. sp.): 30%; Serum cholesterol (Mesocricetus auratus [2]): 318 mg %
40 | CCCCCCCCNC(=O)N(CCCCCSc1nc(-c2ccccc2)c(-c2ccccc2)[nH]1)Cc1ccccc1 | 150 nM | –
41 | CCCCCCCCNC(=O)N(CCCCCSc1nc(-c2ccccc2)c(-c2ccccc2)[nH]1)c1ccc(F)cc1F | 40 nM | –
42 | CCCCCCCN(CCCCCSc1ncc(-c2ccccc2)n1-c1ccccc1)C(=O)Nc1ccc(F)cc1F | 7200 nM | –
43 | CC(C)c1cccc(C(C)C)c1NC(=O)NCCCCCSc1nc(-c2ccccc2)c(-c2ccccc2)[nH]1 | 510 nM | –
44 | O=C(Nc1ccc(F)cc1F)N(CCCCCSc1nc(-c2ccccc2)c(-c2ccccc2)[nH]1)Cc1ccccc1 | 200 nM | –
45 | CCCCCCCN(CCCCCCc1nc(-c2ccccc2)c(-c2ccccc2)[nH]1)C(=O)Nc1ccc(F)cc1F | 280 nM | –
46 | CCCCCCCN(CCCCCSc1nc(-c2ccccc2)c(-c2ccccc2)[nH]1)C(=O)Nc1c(F)cc(F)cc1F | 16 nM | Serum cholesterol (Mesocricetus auratus [3]): 218 mg %; AHV (Cricetinae gen. sp.): 51%
47 | CCCCCCCN(CCCCCSc1nc(-c2ccccc2)c(-c2ccccc2)[nH]1)C(=O)Nc1ccccc1 | 23 nM | –
48 | CCCCCCCN(CCCCCSc1nc(-c2ccccc2)c(-c2ccccc2)[nH]1)C(=O)NC1CCCCC1 | 10 nM | –
49 | CCCCCCCN(CCCCCSc1nc(-c2ccccc2)c(-c2ccccc2)[nH]1)C(=O)NC(C)C | 20 nM | –
50 | CCCCCCCN(CCCCCSc1nc(-c2ccccc2)c(-c2ccccc2)[nH]1)/C(S)=N\c1c(F)cc(F)cc1F | 30 nM | –
51 | CCCN(CCCCCSc1nc(-c2ccccc2)c(-c2ccccc2)[nH]1)C(=O)Nc1ccc(F)cc1F | 30 nM | –
52 | CCCCCCCN(CCCCCSc1nc(-c2ccccc2)cn1-c1ccccc1)C(=O)Nc1ccc(F)cc1F | 42000 nM | –
